In the library only some 1.4% were active in any assay of this set; here they are far more common.
TAG inh – inhibitors of triacylglycerol accumulation, primary screen, cell-based, uHTS, fluorescence, H9c2 | H9c2 cells, Nile Red lipid (TAG) fluorescence; cells loaded with 200 µM oleic acid | inhibition, % at 12.5 µM | actives 0.66% (n = 230,000) | AID 651582, 2012;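 active = pattern-corrected inhibition of lipid staining of at least 50% with the nuclear-stain viability signal not falling by more than 50%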
DAGLB inhibitor – DAGLB lipase inhibitors, primary screen, biochemical, fluorescence, HTS | HEK293T DAGLB membrane lysate, EnzChek fluorogenic substrate | inhibition, % at 5.17 µM | actives 0.059% (n = 340,000) | AID 504411, 2011; in the data active = inhibition above about 34%
DDE Tn6 FP inh – inhibitors of Tn6 peptide binding to fibrin DD(E), primary screen, biochemical, fluorescence polarization, human fibrin, Tn6 probe; actives 0.21% (n = 370,000); Fibrin DD(E) TRITC-Tn6 fluorescence polarization displacement; inhibition, % at 8.3 µM; Fibrinogen beta chain (Homo sapiens), P02675;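 active = inhibition above a per-campaign cutoff: mean of compounds within control limits plus 3 SD, cut at about 15% in these data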
Target sequence (P02675 whole entry, looked up): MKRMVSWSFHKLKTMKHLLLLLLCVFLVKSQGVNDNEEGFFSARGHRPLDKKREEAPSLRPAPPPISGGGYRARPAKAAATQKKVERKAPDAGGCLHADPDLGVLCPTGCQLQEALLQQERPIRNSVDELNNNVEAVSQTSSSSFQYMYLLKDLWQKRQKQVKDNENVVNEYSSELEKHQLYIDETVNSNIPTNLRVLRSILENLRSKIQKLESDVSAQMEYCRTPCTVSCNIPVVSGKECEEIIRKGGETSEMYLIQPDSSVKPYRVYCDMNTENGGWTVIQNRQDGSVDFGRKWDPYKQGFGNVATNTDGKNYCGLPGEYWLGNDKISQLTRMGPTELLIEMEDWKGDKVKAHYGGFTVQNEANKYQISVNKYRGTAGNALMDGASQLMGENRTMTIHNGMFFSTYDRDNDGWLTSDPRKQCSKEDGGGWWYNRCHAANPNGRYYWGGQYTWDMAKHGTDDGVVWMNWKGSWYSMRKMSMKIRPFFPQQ
MT1-MMP act inh – blockers of MT1-MMP proenzyme processing, primary screen, HT1080 RFP-PRO-GFP cells, GFP/RFP fluorescence. Matrix metalloproteinase-14 (Homo sapiens), P50281. GFP/RFP ratio fluorescence, overnight; percent of plate control window, DMSO zero. GFP/RFP ratio change, % at 20 µM. actives 0.061% (n = 360,000);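 active = GFP/RFP ratio change of at least 30% with cell ATP level not reduced by more than half and red fluorescence within 50% of control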
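Test system: HT1080 RFP-PRO-GFP cells; Benchmarks: DMSO and RFP-L50D-GFP cell wells; Timing: cells overnight before dosing, compound overnight, 37 °C, 5% CO2; Compound: one 20 µM compound dose with 1% DMSO; Read-out: GFP/RFP fluorescence ratio.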
Tn7 DDE FP – inhibitors of Tn7 peptide binding to fibrin DD(E), primary screen, biochemical, fluorescence polarization, human fibrin, Tn7 probe. Fibrinogen beta chain (Homo sapiens), P02675. FP displacement of FITC-Tn7 peptide from fibrin DD(E); 0% = median of compound wells per plate. inhibition, % at 8.3 µM. actives 0.13% (n = 370,000);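 active = inhibition above the mean of compounds falling within the control limits plus 3 SD of them, cut at about 14% in these data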
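System: human fibrin DD(E); quantity: Fibrin-DD(E) at 2 µM final; also added: fluorescent Tn7 probe at 0.1 µM; compound dosing: single nominal test concentration of 8.3 µM per compound; schedule: 10 min preincubation, 3 h with tracer, room temperature; detection: fluorescence polarization of the labelled Tn7 tracer; repeats: one replicate per compound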
H9c2 protect – cardioprotection against H2O2-induced cell death, primary screen, uHTS, H9c2 cells, ATPLite luminescence; H9c2 cardiomyocytes, H2O2 injury protection, 2 h; protection from H2O2 cell death, % at 20 µM; actives 0.63% (n = 360,000); AID 588492, 2011;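 active = compounds giving at least 50% protection of heart cells from peroxide-induced death in the single-dose screen, raw or plate-pattern-corrected value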
Numbers stand for hits; i = inactive; nt = no result given.

SMILES | TAG inh | DAGLB inhibitor | DDE Tn6 FP inh | MT1-MMP act inh | Tn7 DDE FP | H9c2 protect
CCOCC(=O)NC(=O)N1C[C@H]2CON(C)[C@H]2C[C@H]1c1ccc(OC)cc1 | nt | nt | i | nt | i | nt
Cc1cc(C)n(CCC(=O)N/N=C/c2ccc(O)cc2O)n1 | nt | i | i | i | i | 55.3
COC(=O)[C@]12C[C@H](CC(=O)NCCc3ccccc3OC)C(=O)N(Cc3cccc4ccccc34)C1=C[C@H](C(C)C)O[C@@H]2C1CC1 | nt | nt | i | nt | i | nt
CC[C@@]1(C(=O)OC)N[C@H](CN(C)C(=O)c2ccc(C(C)(C)C)cc2)[C@@H]2C(=O)N(Cc3ccccc3)C(=O)[C@@H]21 | i | i | i | i | i | i
CC(C)C[C@H]1CN(CCCC[C@@H]2CNC(=O)C(=O)N2CC2CCCCC2)C(=O)C(=O)N1CCC1CCCCC1 | nt | nt | i | i | i | nt
COc1ccc(CCCNC(=O)C2(C)Cc3c(-c4ccc(NC(C)=O)cc4)ccnc3O2)cc1 (centres undefined) | i | nt | i | i | i | 63.6
COc1ccc(-c2cc(=O)oc3c(C)c(O)c(CN(C)C)cc23)cc1 | i | i | i | i | i | 70.1
CN(CC(=O)Nc1cccc(F)c1)C(=O)Cc1n[nH]c(=O)c2ccccc12 | i | i | i | i | i | 74.1
Cc1ccnc(NC(c2ccccc2)c2ccc3cccnc3c2O)c1 (centres undefined) | i | i | i | i | i | i
O=C(N/N=C/c1ccccn1)c1cc(C2CC2)nc2ccccc12 | nt | i | nt | i | nt | 55.4
Cn1c(CNc2ccc(Cl)cc2)nc2ccccc21 | i | i | i | i | i | i
CCN1CCN(C(=O)/C=C/c2ccc(C(C)C)cc2)CC1 | i | i | i | i | i | i
CC(C)(C)OC(=O)C[C@@H]1C/C=C\C[C@@H](CC(=O)N[C@@H](CO)Cc2ccccc2)C(=O)NC[C@@H](c2ccccc2)OC1=O | i | i | i | i | i | 65
Cc1cc(C)cc(C(=O)Nc2ccc(NC(=O)c3cccs3)cc2)c1 | i | i | i | i | i | 49.4
COc1ccc(C2/C=C\CN(S(=O)(=O)c3cccc4cccnc34)CC(=O)N2Cc2ccc(F)cc2)cc1 (centres undefined) | i | i | i | i | i | 50
O=C(N/N=C/c1cc(Br)ccc1O)c1ccncc1 | 56 | i | i | i | i | i
O=C(Cn1[nH]c(=O)c2ccccc2c1=O)N1CCN(S(=O)(=O)c2ccc(Cl)cc2)CC1 | i | i | i | i | i | 74.1
c1ccc(Cn2nnnc2C(c2cccnc2)N2CCN(C3CCCCC3)CC2)cc1 (centres undefined) | nt | i | i | i | i | 79
O=C(COC(=O)c1ccc([N+](=O)[O-])cc1)NC1CCCC1 | nt | i | i | i | i | i
OC1CCN(c2c3c(nc4cc(-c5cccc(F)c5)nn24)CCCC3)CC1 | nt | i | i | i | i | 59
C=CCN1CCc2c(cc(O)c(O)c2Cl)C(c2ccccc2)C1 (centres undefined) | i | i | i | i | i | 76
CSC[C@H]1CN(CCc2ccccc2)C(=O)[C@@H]1CC(=O)Nc1ccc(Br)cc1 | i | i | i | i | i | i
Cc1cc(NC(=O)CSc2nnc(-c3ccoc3C)n2N)no1 | i | i | i | i | i | i
COc1ccc(S(=O)(=O)N(C)C[C@@H]2Oc3cc(Br)ccc3S(=O)(=O)N([C@H](C)CO)C[C@@H]2C)cc1 | i | i | i | i | i | i
Cc1cccc(NC2=C/C(=N/S(=O)(=O)c3cccs3)c3ccccc3C2=O)c1 | i | i | i | i | i | i
SMILES | TAG inh | DAGLB inhibitor | DDE Tn6 FP inh | MT1-MMP act inh | Tn7 DDE FP | H9c2 protect
CO[C@H]([C@H](C)/C=C/N(C)C=O)[C@@H](C)C(O)CC[C@H](C)[C@H](O)[C@H](C)[C@H]1OC(=O)/C=C/C(C)=C/C[C@H](O)C[C@@H]2C=CC[C@@H](C[C@H](OC)[C@@]3(CO3)[C@@H](OC)C[C@@H](OC)[C@@H]1C)O2 (some centres undefined) | nt | nt | i | nt | i | nt
COc1cc(NC(=O)c2cc(-c3ccccc3)on2)cc(OC)c1OC | nt | i | i | i | i | i
COc1ccc(OC)c(/C=N/NC(=O)c2cc3c(OC)c(OC)ccc3[nH]2)c1 | nt | i | i | i | i | 90
Brc1ccc(C2=CC(c3cccs3)n3ncnc3N2)cc1 (centres undefined) | i | i | i | i | 19 | i
Cc1ccccc1NC(=O)Nc1ccc2c(c1)C(=O)N(C)[C@H]1CC[C@H](CC(=O)NCC3CC3)O[C@@H]1CO2 | nt | nt | i | nt | i | nt
COC(=O)[C@]12C[C@H](CC(=O)NCCCN3CCCC3=O)C(=O)N(Cc3ccc(Cl)cc3Cl)C1=C[C@H](C1CCCC1)O[C@@H]2C | nt | nt | i | nt | i | nt
Cc1ncc(CO)c2c1Oc1nc(-c3ccccc3)nc(SCC(=O)N3CCCCC3)c1C2 | nt | i | i | i | i | 74.4
COc1cc(-c2cc(NC=O)c3ncc(-c4ccc(C(C)=O)cc4)n3c2)ccc1O | i | nt | i | i | i | 83.0
O=C(Cn1nc(C(=O)O)c2ccccc2c1=O)c1c[nH]c2ccccc12 | i | i | i | i | i | 57.1
CS(=O)(=O)c1nc(-c2ccc(Br)cc2)cc(-c2ccccc2)c1C#N | 79.1 | i | i | i | i | i
COc1ccc(N2CCN(CCNS(=O)(=O)c3ccccc3[N+](=O)[O-])CC2)cc1 | nt | nt | i | nt | i | nt
CC(C)c1ccc(S(=O)(=O)N2CCN(CC(=O)c3ccc(O)c(O)c3)CC2)cc1 | nt | i | i | i | i | 55.5
O=S1(=O)c2ccc(N3CC[C@H](O)C3)cc2O[C@@H]2CCN1C2 | nt | nt | i | nt | i | nt
COC(=O)c1cc(-c2ccc(C)c3ccccc23)c(=O)n2c1CCC2 | nt | nt | i | nt | i | nt
COc1cccc(NC(=O)CN(C)C(=O)CCCc2nc3ccccc3c(=O)[nH]2)c1 | i | i | i | i | i | 64.2
CCCCNC(=O)C1CCCN1C(=O)NCc1ccccc1OC (centres undefined) | nt | nt | i | nt | i | nt
CC(C)c1ccccc1NC(=O)COC(=O)c1c2c(nc3ccccc13)CCN(Cc1ccccc1)C2 | nt | i | i | i | i | 66.2
CN(C)CCNc1nc2sc3c(c2c(=O)n1CCc1ccccc1)CCCCC3 | 80 | i | i | i | i | i
CCCCn1nc(C(=O)Oc2ccc3c(C)cc(=O)oc3c2)c2ccccc2c1=O | nt | i | i | i | i | 51.5
O=C(CCN1CCN(C(c2ccccc2)c2ccccc2)CC1)N/N=C/c1ccc(O)cc1 | nt | i | i | i | i | i
CCNC1=C(Cl)C(=O)c2ccccc2C1=O | 62 | i | i | i | i | i
COc1ccc2ccccc2c1/C=N/NC(=O)c1nnn(-c2nonc2N)c1C(C)C | nt | i | i | i | i | i
